Sampled rows, rich in hits. Any-hit rate of the full collection: about 4%.
FGF22 binding – shifts melting point of recombinant human FGF22; Q9HCT0; recombinant FGF22 thermal shift, SYPRO orange fluorescence; percent of sucrose octasulfate shift, DMSO zero; activity (Tm shift, normalised), % at 9.99 µM; 340,000 tested, 1.5% active; AID 651658;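 active = mean Tm shift, scaled 0 neutral to 100 positive control, at about 1.3% or above, every replicate too, limit read from the data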
rRNA inh HTS – selective bacterial rRNA inhibition in E. coli | GFP signal change (wild-type ribosome), % (test concentration not listed) | 350,000 tested, 1.6% active | AID 720706 | E. coli WT GFP vs humanized-ribosome RFP mutants, fluorescence, 24 h; stronger effect = lower value; DMSO median 0, no signal -100;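 active = significant combined selectivity score with lowered wild-type GFP, culture density cut under 30%, mutant RFP and density less affected; inactive = any of these conditions unmet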
Statin myotox sup – suppressors of simvastatin-induced myotoxicity in C2C12 myotubes; ATP luminescence, 48 h; scaled: DMSO 0, geranylgeraniol control 100; rescue of ATP level, % at 7.49 µM; 330,000 tested, 0.78% active;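 active = mean ATP rescue above about 67%, or every replicate alone reaching that limit, limit read from the data, passing the limit was not always enough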;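 also: myotubes were challenged with 10 µM simvastatin during compound exposure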
SIRT5 inh – sirtuin-5 (human) deacylase inhibition. Purified SirT5, succinyl-peptide AMC, trypsin-coupled fluorescence. Q9NXA8. inhibition, % at 15 µM. 330,000 tested, 1.1% active; in the data active = inhibition above about 15%
FN deposit inh – fibronectin deposition inhibition; AH1F fibroblasts, Alexa488-fibronectin deposition fluorescence, overnight; inhibition, % at 12.6 µM; 350,000 tested, 0.086% active; AID 743247;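 active = mean inhibition across replicates of 30% or more, regardless of how many single replicates reach that level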;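 also: positive control wells lacked labelled fibronectin entirely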
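material = AH1F fibroblast monolayer depositing Alexa488-labelled fibronectin into matrix | amount = 10000 AH1F cells/well | buffer or medium = DMEM plus 2% serum, read in PBS | incubation = 1 h cell adhesion before compound, then overnight fibronectin incubation | detection = fluorescence at 485 nm excitation, 525 nm emission | evaluation = percent inhibition as loss of matrix-bound fibronectin fluorescence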
E-selectin induc – induces E-selectin expression in human endothelial cells; HUVEC E-selectin immunofluorescence imaging; normalized: neutral wells 0, TNF-alpha wells 100; activation, % at 7.58 µM; 260,000 tested, 0.37% active; AID 686992;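 active = mean E-selectin-positive cell signal at least 10% of the positive control, reached in at least 60% of replicates, without over 20% cell loss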
Target sequence (P16581 whole entry, looked up): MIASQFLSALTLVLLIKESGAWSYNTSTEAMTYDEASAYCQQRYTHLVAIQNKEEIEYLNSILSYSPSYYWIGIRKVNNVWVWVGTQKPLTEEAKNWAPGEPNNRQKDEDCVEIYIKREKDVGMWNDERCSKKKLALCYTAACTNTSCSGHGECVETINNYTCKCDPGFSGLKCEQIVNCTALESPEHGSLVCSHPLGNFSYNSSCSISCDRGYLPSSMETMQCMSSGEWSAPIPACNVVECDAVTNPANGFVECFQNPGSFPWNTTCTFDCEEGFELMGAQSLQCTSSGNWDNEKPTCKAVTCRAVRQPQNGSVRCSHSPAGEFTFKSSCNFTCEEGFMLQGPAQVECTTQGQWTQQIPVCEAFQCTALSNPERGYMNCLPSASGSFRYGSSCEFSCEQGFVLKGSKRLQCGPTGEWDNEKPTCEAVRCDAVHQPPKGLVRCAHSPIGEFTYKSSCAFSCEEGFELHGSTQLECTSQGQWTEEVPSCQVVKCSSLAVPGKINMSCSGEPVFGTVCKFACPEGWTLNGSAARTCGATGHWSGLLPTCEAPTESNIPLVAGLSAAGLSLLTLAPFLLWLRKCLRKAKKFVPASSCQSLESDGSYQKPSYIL
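material = human umbilical vein endothelial cells (HUVEC), E-selectin induction | quantity = 3,000 cells/well | medium = EGM-2 growth medium on 0.1% gelatin-coated wells | technique = immunofluorescence imaging | read-out basis = % PE-positive cells | control set = TNF-alpha positive control, DMSO neutral control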
Active calls of the source: *.

Results for CO[C@H]1CC[C@H]2CCN(C)C(=O)C[C@@H](c3ccccc3)CN(C)C(=O)c3cc(C#N)ccc3OC[C@@H]1O2 ?
rRNA inh HTS: -1; Statin myotox sup: -13; FN deposit inh: -6; E-selectin induc: 0

Results for Cc1ccc(-c2nnc(NC(=O)c3ccco3)o2)c(C)c1 ?
FGF22 binding: -1; rRNA inh HTS: -24*; Statin myotox sup: -3; SIRT5 inh: -2; FN deposit inh: -6; E-selectin induc: 7

What do the screens show for `O=S(=O)(NC1=NCCC1)c1cccc(NS(=O)(=O)c2ccc(F)c(Cl)c2)c1`?
FGF22 binding: 0; rRNA inh HTS: 5; Statin myotox sup: 11; SIRT5 inh: -1; FN deposit inh: 3

How did C[C@@H]1CN([C@H](C)CO)C(=O)c2cc(NC(=O)Cc3ccccc3)ccc2O[C@@H](C)CCCCO[C@H]1CN(C)S(=O)(=O)c1cn(C)cn1 do in these assays?
FGF22 binding: 0; rRNA inh HTS: 1; E-selectin induc: 0

Results for CN1[C@@H]2c3ccc(C4=CCCCC4)c(=O)n3C[C@H]1[C@H](CO)[C@H]2C(=O)N1CCCCC1 ?
FGF22 binding: 0; rRNA inh HTS: 2; Statin myotox sup: 5; SIRT5 inh: -18; E-selectin induc: 1

How did CCN(CC)CC(=O)Nc1ccccc1SCC(=O)Nc1ccsc1C(=O)OC do in these assays?
FGF22 binding: 0; rRNA inh HTS: -21; SIRT5 inh: 1; FN deposit inh: 8

What do the screens show for `C[C@@H]1CN([C@@H](C)CO)C(=O)c2cc(NC(=O)Nc3ccc4c(c3)OCO4)ccc2O[C@@H]1CN(C)Cc1ccc(C(=O)O)cc1`?
FGF22 binding: 0; rRNA inh HTS: -1; Statin myotox sup: 4; SIRT5 inh: 3

What do the screens show for `C[C@H]1CN([C@@H](C)CO)C(=O)c2cccc(NS(=O)(=O)c3ccc(F)cc3)c2O[C@@H]1CN(C)Cc1ccc(Cl)c(Cl)c1`?
FGF22 binding: -1; rRNA inh HTS: 2; Statin myotox sup: 37; SIRT5 inh: 7; FN deposit inh: 0; E-selectin induc: 0

What do the screens show for `Oc1ccccc1-c1cc(-c2ccccc2)no1`?
Statin myotox sup: 94*

How did COc1ccc(C#Cc2ccc3c(c2)O[C@H](CN(C)C(=O)Nc2cccc(OC)c2)[C@H](C)CN([C@@H](C)CO)S3(=O)=O)cc1 do in these assays?
FGF22 binding: 0; rRNA inh HTS: 3; Statin myotox sup: 73*; SIRT5 inh: 1; FN deposit inh: 8; E-selectin induc: 8

How did O=C(c1cc(COc2c(F)cccc2F)on1)N1CCc2ccccc2C1 do in these assays?
FGF22 binding: 0; rRNA inh HTS: -23*; Statin myotox sup: 4; SIRT5 inh: -4; FN deposit inh: 1

How did O=c1[nH]c(=O)n(C2OC(CO)C(O)C(O)C2O)cc1F (centres undefined) do in these assays?
FGF22 binding: 0; SIRT5 inh: -1

Results for CCCCCCCC(=O)N/N=C/c1ccc(Br)cc1 ?
Statin myotox sup: 133*; FN deposit inh: -16

How did CCCC(=O)Nc1ccc2c(c1)C(=O)N(C)[C@H]1CC[C@H](CC(=O)Nc3ccc(F)cc3)O[C@@H]1CO2 do in these assays?
FGF22 binding: 0; rRNA inh HTS: -3; Statin myotox sup: 8; FN deposit inh: 0; E-selectin induc: 0

What do the screens show for `Cc1ccccc1C(=O)c1c[nH]c(C(N)=O)c1`?
Statin myotox sup: 5

What do the screens show for `Cc1oc(-c2cccs2)nc1CN1CCC(CO)(CCOc2ccccc2)CC1`?
FGF22 binding: 0; rRNA inh HTS: 5; SIRT5 inh: -5; FN deposit inh: 0

Results for C/C(N)=C(/C#N)C(=O)COC(=O)c1cc2c(s1)CCC(C)C2 (centres undefined) ?
FGF22 binding: 0; rRNA inh HTS: -29*; SIRT5 inh: -3

How did CC1CCN(C(=O)c2ccc3c(c2)C(=O)c2ccccc2-3)CC1 do in these assays?
FGF22 binding: 0; rRNA inh HTS: -14; Statin myotox sup: -10; E-selectin induc: 0

Results for CCC(=O)N1CCCCN2[C@H](C1)[C@H](c1ccc(C#Cc3ccccc3)cc1)[C@@H]2CO ?
FGF22 binding: 0; rRNA inh HTS: -54; SIRT5 inh: 1; E-selectin induc: 0

Results for C[C@H]1CN([C@@H](C)CO)C(=O)Cc2cc(NC(=O)Nc3ccc(F)cc3)ccc2O[C@@H]1CN(C)C(=O)Nc1ccc(C(F)(F)F)cc1 ?
FGF22 binding: 0; rRNA inh HTS: 2; Statin myotox sup: 23; E-selectin induc: -6

How did CCNc1nc(NCC)nc(Nn2cnnc2)n1 do in these assays?
FGF22 binding: 0; rRNA inh HTS: 10; Statin myotox sup: 99*; SIRT5 inh: 0

What do the screens show for `COc1cc(OC)c(NC2c3ccccc3C(=O)N2c2cc(C)ccn2)cc1Cl` (centres undefined)?
FGF22 binding: 3.4*; rRNA inh HTS: -4; Statin myotox sup: 41; SIRT5 inh: -2; FN deposit inh: 0; E-selectin induc: 1

Results for CN1CCN(C(=O)C[C@@H]2CC[C@H]3[C@@H](COC[C@@H](O)CN3S(=O)(=O)c3cccc(Cl)c3)O2)CC1 ?
FGF22 binding: 0; rRNA inh HTS: -6; Statin myotox sup: 1; SIRT5 inh: -2; FN deposit inh: -12; E-selectin induc: 0

What do the screens show for `O=C(Nc1nc(-c2ccccc2)cs1)c1cccs1`?
Statin myotox sup: -26

What do the screens show for `CN(CC(=O)O)Cc1oc(CO)cc(=O)c1O`?
FGF22 binding: 44*; rRNA inh HTS: 3; FN deposit inh: 1; E-selectin induc: 0

How did O=c1c2c3c(sc2nc(NCCO)n1CCc1ccccc1)CCCCC3 do in these assays?
Statin myotox sup: -46; FN deposit inh: 2

Results for COc1cccc(NC(=O)CN(C)C(=O)c2ccccc2Sc2ccccc2C#N)c1 ?
FGF22 binding: 0; rRNA inh HTS: -18*; Statin myotox sup: 9; SIRT5 inh: 1; FN deposit inh: 5

How did C[C@@H]1CCn2nncc2COC[C@H]2CCCN2C1=O do in these assays?
rRNA inh HTS: -2; FN deposit inh: 2

Screening results: PubChem BioAssay, Broad Institute
